SENP6 block: SENP6 protease inhibitors, primary screen, biochemical, luminescence, uHTS; Sentrin-specific protease 6 (Homo sapiens), Q9GZR1; Recombinant SENP6 catalytic domain, aminoluciferin luminescence; inhibition, % at 10 µM; actives 1.8% (n = 330,000);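 active = inhibition above about 50% at the single tested dose, limit read from the data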
SENP7 block: SENP7 protease inhibitors, primary screen, biochemical, luminescence, uHTS | recombinant SENP7, Z-RLRGG-aminoluciferin luminescence, 40 min | AID 434973, 2010 | actives 1.5% (n = 330,000) | inhibition, % at 5 µM;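 active = inhibition above about 50% at the single test dose, limit read from the data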
SENP1 inh: human SENP1 catalytic domain inhibitors, primary screen, biochemical, FRET, uHTS; Sentrin-specific protease 1 (Homo sapiens), Q9P0U3; recombinant SENP1 catalytic domain, CyPet-SUMO1-YPet FRET cleavage; inhibition, % at 10 µM; actives 0.21% (n = 360,000);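 active = inhibition at least 30% at 10 µM, raw YFP signal under a set limit, fluorescence ratio 0.5 to 1.5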
Target sequence (Q9P0U3 419-644 limits assumed): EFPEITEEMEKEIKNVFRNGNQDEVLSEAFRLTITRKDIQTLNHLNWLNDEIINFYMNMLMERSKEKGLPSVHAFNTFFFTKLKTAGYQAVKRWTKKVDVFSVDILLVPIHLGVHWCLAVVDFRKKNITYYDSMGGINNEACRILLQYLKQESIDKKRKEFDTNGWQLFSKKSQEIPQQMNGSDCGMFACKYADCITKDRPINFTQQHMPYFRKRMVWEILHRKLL
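Test system: recombinant human SENP1 catalytic domain, His6-tagged / Medium: pH 8 Tris buffer with EDTA, NaCl, BME, BSA, NP40, catalase / Also added: SUMO1 FRET substrate flanked by Cypet and Ypet, 25 nM / Times: 50 min reaction at room temperature / Signal: FRET, CFP and YFP emission / Control set: no-enzyme low control and enzyme-plus-DMSO high control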
SENP8 block-1: human SENP8 protease inhibitors, primary screen, biochemical, fluorescence, Nedd8 protein substrate, uHTS; Sentrin-specific protease 8 (Homo sapiens), Q96LD8; recombinant SENP8; inhibition, % at 20 µM; actives 0.64% (n = 360,000); AID 602440, 2012; in the data active = inhibition mostly above about 40%, no sharp cut-off; inactive = mostly below about 27%
Target sequence (Q96LD8 whole entry, looked up): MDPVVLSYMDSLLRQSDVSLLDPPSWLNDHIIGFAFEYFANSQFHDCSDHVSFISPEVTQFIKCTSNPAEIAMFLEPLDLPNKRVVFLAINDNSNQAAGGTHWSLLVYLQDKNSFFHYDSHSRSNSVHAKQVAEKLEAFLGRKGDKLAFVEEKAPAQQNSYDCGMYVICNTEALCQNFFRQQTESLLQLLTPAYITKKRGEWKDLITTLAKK
Platelet DG rel: inhibitors of platelet dense granule secretion, primary screen, cell-based, MLPCN, human platelets | inhibition, %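 (compounds screened at 7.5 µM in platelet-rich plasma)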 | actives 0.22% (n = 300,000) | AID 1663, 2009 | human platelet-rich plasma, SFLLRN dense granule ATP release, luminescence;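 active = mean replicate score, as percent of positive control, at or above 50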
SENP8 block-2: SENP8 protease inhibitors, primary screen, biochemical, luminescence. AID 2540, 2010. Sentrin-specific protease 8 (Homo sapiens), Q96LD8. purified SENP8, Z-RLRGG-aminoluciferin cleavage. inhibition, % at 10 µM. actives 1.2% (n = 330,000); in the data active = inhibition above about 50%
SENP8 conf: SENP8 protease inhibitors, retest, confirmation, biochemical, luminescence, single concentration | shares compounds with SENP7 block | inhibition, % at 12.5 µM | AID 488912, 2010 | Recombinant SENP8, Z-RLRGG-aminoluciferin luminescence, 60 min | actives 40% (n = 6,200);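 active = mean inhibition across replicates above about 50%, limit read from the data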
SENP6 conf: SENP6 protease inhibitors, confirmation, biochemical, luminescence, single concentration. inhibition, % at 12.5 µM. recombinant SENP6, Z-RLRGG-aminoluciferin luminescence. shares compounds with SENP7 block. actives 58% (n = 6,200)
SENP7 conf: SENP7 protease inhibitors, retest, confirmation, biochemical, luminescence, single concentration | shares compounds with SENP7 block | recombinant SENP7, Z-RLRGG-aminoluciferin luminescence, 40 min | inhibition, % at 12.5 µM | actives 69% (n = 6,200) | AID 488917, 2010
Casp3 select: caspase-3 protease inhibitors, confirmation, selectivity assay for SENP inhibitor project, biochemical, single concentration. shares compounds with SENP7 block. purified caspase-3, Z-DEVD-aminoluciferin luminescence, 60 min. inhibition, % at 12.5 µM. actives 60% (n = 6,200);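 active = mean inhibition above about 50%, limit read from the data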
Target sequence (P42574 28-227 limits assumed): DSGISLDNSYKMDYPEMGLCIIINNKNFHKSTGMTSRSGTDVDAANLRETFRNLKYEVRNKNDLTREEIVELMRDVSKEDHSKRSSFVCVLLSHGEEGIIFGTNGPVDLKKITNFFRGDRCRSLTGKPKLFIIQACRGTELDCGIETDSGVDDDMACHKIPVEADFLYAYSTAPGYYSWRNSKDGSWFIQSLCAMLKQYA
SENP luc ctr: counter-screen for SENP inhibitors: luminescence interference; Pre-incubated SENP8/Z-RLRGG-aminoluciferin, luciferase luminescence interference; AID 488919; actives 39% (n = 6,200); inhibition, % at 12.5 µM; shares compounds with SENP7 block;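 active = mean inhibition above about 50% when retested at one dose, limit read from the data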
Of the large screens only hits and unclear results are named; the others gave an inactive call (follow-up assays come after a bar, where shown). Rows were chosen to be rich in hits. Some 2.6% of all compounds tested hit in one or more screens of this group.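 Rule for the calls, unless noted: active = mean inhibition above about 50% in the one-dose retest (limit read from the data); inactive = the rest.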

O=C1N(c2ccccc2)CCN1c1ccccc1	SENP6 block 83.3, SENP7 block 88.5, SENP8 block-2 69.7 | SENP8 conf inactive | SENP6 conf inactive | SENP7 conf inactive | Casp3 select inactive | SENP luc ctr inactive
Cc1oc2c(c1C(=O)O)C(=O)c1ccccc1C2=O	SENP6 block 63, SENP8 block-1 45 | SENP8 conf inactive | SENP6 conf 52 | SENP7 conf inactive | Casp3 select 51 | SENP luc ctr inactive
Cc1ccc(N=Nc2ccc(O)cc2)c(Br)c1	SENP6 block 63.7, SENP8 block-2 55.8 | SENP8 conf 73.9 | SENP6 conf 72.6 | SENP7 conf 86.0 | Casp3 select inactive | SENP luc ctr 69.0
Clc1ccc(-c2cn3cc(Cl)ccc3n2)cc1	SENP6 block 82.4, SENP7 block 93.4, SENP8 block-2 69.2 | SENP8 conf inactive | SENP6 conf inactive | SENP7 conf inactive | Casp3 select inactive | SENP luc ctr inactive
O=C(COc1ccc(S(=O)(=O)N2CCOCC2)cc1)N1CCc2ccccc2C1	none
Cc1cc(C)n(CC(=O)NNC(=O)CC(C)c2ccccc2)n1 (stereo not drawn)	none (no result: Platelet DG rel)
CN(C)CCCN(C(=O)COc1ccccc1)c1nc2c(F)cccc2s1	SENP7 block 60.7 | SENP8 conf inactive | SENP6 conf inactive | SENP7 conf inactive | Casp3 select inactive | SENP luc ctr inactive
COP(=O)(OC)C(=NNS(=O)(=O)c1ccc(C)cc1)c1ccccc1	none (no result: SENP6 block, SENP7 block, Platelet DG rel, SENP8 block-2)
CC1CC(C)CN(C(=O)CSc2nnc3ccccn23)C1 (stereo not drawn)	none (no result: Platelet DG rel)
O=C(Nc1ccc(S(=O)(=O)N2CCOCC2)cc1)c1ccc([N+](=O)[O-])cc1Cl	none
Cc1noc(C)c1COc1ccc(C(=O)N2CCN(S(=O)(=O)c3ccc(F)cc3)CC2)cc1	none (no result: SENP6 block, SENP7 block, Platelet DG rel, SENP8 block-2)
CCOC(=O)c1c(C)[nH]c(C(=O)OCC(=O)c2ccccc2)c1C	SENP6 block 51.0 | SENP8 conf inactive | SENP6 conf inactive | SENP7 conf 76.1 | Casp3 select inactive | SENP luc ctr inactive
O=C1CC(c2ccc3c(c2)OCCO3)Oc2ccc([N+](=O)[O-])cc21 (stereo not drawn)	SENP6 block 99, SENP7 block 98, SENP8 block-2 96 | SENP8 conf inactive | SENP6 conf 98 | SENP7 conf 101 | Casp3 select 51 | SENP luc ctr inactive
COc1cccc(/C=N/NC(=S)Nc2cccc(C(=O)O)c2)c1O	SENP6 block 97, SENP7 block 98, SENP8 block-2 95 | SENP8 conf 98 | SENP6 conf 99 | SENP7 conf 102 | Casp3 select 97 | SENP luc ctr 84
CCOC(=O)c1c(C)[nH]c(N=Nc2ccc(C)cc2)c1C	SENP6 block 53.3 | SENP8 conf inactive | SENP6 conf inactive | SENP7 conf inactive | Casp3 select inactive | SENP luc ctr inactive
Cc1csc2nc(CSc3ccc(Cl)cc3)cn12	SENP6 block 80, SENP7 block 53 | SENP8 conf 78 | SENP6 conf 77 | SENP7 conf 92 | Casp3 select 67 | SENP luc ctr 72
Cc1nc(C)c(-c2csc(Nc3ccccn3)n2)s1	SENP6 block 74.1, SENP7 block 54.1, SENP8 block-2 61.4 | SENP8 conf inactive | SENP6 conf 65.0 | SENP7 conf 87.9 | Casp3 select inactive | SENP luc ctr 67.5
CC(/C=N/Nc1nnc2c(n1)[nH]c1ccccc12)=C\c1ccco1	SENP7 block 82.8 | SENP8 conf inactive | SENP6 conf inactive | SENP7 conf inactive | Casp3 select inactive | SENP luc ctr inactive
Cc1nn(Cc2ccc(Cl)cc2)c(C)c1NC(=O)Cn1nc([N+](=O)[O-])c(Cl)c1C	none
CCCCn1c(NC(=O)c2ccc(Br)o2)c(S(=O)(=O)c2ccccc2)c2nc3ccccc3nc21	SENP6 block 86.5, SENP8 block-2 86.5 | SENP8 conf inactive | SENP6 conf inactive | SENP7 conf inactive | Casp3 select inactive | SENP luc ctr inactive
COc1ccc(N2CCN(C(=S)Nc3cc(C)ccc3C)CC2)cc1	SENP7 block 81 | SENP8 conf inactive | SENP6 conf inactive | SENP7 conf inactive | Casp3 select inactive | SENP luc ctr inactive
CCOC(=O)c1cc(-c2ccccc2)sc1NC(=O)c1ccc(OC)c(OC)c1	none
CC(C)C(OC(=O)Cn1nnc2ccccc21)C(=O)NC1CCCC1 (stereo not drawn)	none
CSc1ccc(/C=N/NC(=O)c2cccs2)cc1	SENP6 block 83, SENP7 block 88, SENP8 block-2 74 | SENP8 conf inactive | SENP6 conf 66 | SENP7 conf 98 | Casp3 select 86 | SENP luc ctr 85
Cc1ccccc1NC(=O)Cn1c(C)nc2ccc(NC(=O)C3CC3)cc2c1=O	SENP7 block 71 | SENP8 conf inactive | SENP6 conf inactive | SENP7 conf inactive | Casp3 select inactive | SENP luc ctr inactive
CCNc1nc(NC(C)(C)C)nc(N2CCCC2)n1	none
O=C(Oc1ccc(-c2cnc3ccccc3n2)cc1)c1ccco1	SENP6 block 88, SENP7 block 98, SENP8 block-2 92 | SENP8 conf 76 | SENP6 conf 83 | SENP7 conf 94 | Casp3 select 87 | SENP luc ctr inactive
Cn1cc(NC(=O)OCc2ccc(Cl)cc2)c(C(F)(F)F)n1	none
